Columns and labels:
[1] = Half-life in mouse brain after intravenous administration of 100 mg/kg of dose
[2] = Apparent volume of distribution in mice after intravenous administration of 105.1 mg/kg of dose; format: ADME, organism-based; parameters: dose 105.1 mg/kg, route intravenous; conditions: mouse, in vivo, read-out: Vss
Mus musculus [3] = test: Apparent clearance in mice after intravenous administration of 105.1 mg/kg of dose; format: ADME, organism-based; parameters: dose 105.1 mg/kg, route intravenous; conditions: in vivo
Mus musculus [4] = test: Apparent clearance in mice after oral administration of 100 mg/kg of dose; format: ADME, organism-based; parameters: dose 100 mg/kg, route oral; conditions: in vivo
Method in brief: (§1)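 Female NIH-Swiss mice, 24–28 g. Compounds dissolved in physiological saline at 15 mg/mL and given once, either intragastrically or iv via tail vein over 30 s, at 100 or 106.8 mg/kg (equimolar). Three mice per time point, killed by heart puncture under ether. Serum and brain stored at -20 °C. Brain homogenized 1:1 (g:mL) in isotonic phosphate buffer, pH 7.4. Analysis by reversed-phase HPLC with UV at 260 nm and an internal standard. Noncompartmental pharmacokinetics, AUC by Lagrange polynomial integration.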

Mus musculus [5] = test: Bioavailability in mouse brain after oral administration of 100 mg/kg of dose; format: ADME, organism-based; conditions: in vivo
Method in brief: (§2)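 Single-dose pharmacokinetics in female NIH-Swiss mice given the compound in saline, either intragastrically or iv via tail vein over 30 s. Three mice sampled per time point. Serum or brain homogenate assayed by HPLC-UV at 260 nm. AUC calculated by Lagrange polynomial integration. Bioavailability taken as the ratio of oral to iv AUC.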

[6] = Half-life in mouse serum after oral administration of 100 mg/kg of dose; format: ADME, organism-based; parameters: dose 100 mg/kg, route oral
Method in brief: as §1

Mus musculus [7] = test: Apparent volume of distribution in mice after oral administration of 100 mg/kg of dose; format: ADME, organism-based; parameters: dose 100 mg/kg, route oral; conditions: in vivo
Method in brief: as §1

Mus musculus [8] = test: Bioavailability in mouse serum after oral administration of 100 mg/kg of dose; format: ADME, organism-based; conditions: in vivo
Mus musculus [9] = test: Bioavailability in mouse serum after intravenous administration of 105.1 mg/kg of dose; format: ADME, organism-based; conditions: in vivo
[10] = Bioavailability after oral administration of 100 mg/kg of dose in mouse; format: ADME, organism-based; conditions: in vivo
Method in brief: as §2

[11] = Half-life in mouse brain after oral administration of 100 mg/kg of dose; format: ADME, organism-based; parameters: dose 100 mg/kg, route oral
Method in brief: as §1

Mus musculus [12] = test: Bioavailability in mouse brain after intravenous administration of 105.1 mg/kg of dose; format: ADME, organism-based; conditions: in vivo
[13] = Half-life in mouse serum after intravenous administration of 100 mg/kg of dose
Mus musculus [14] = test: Bioavailability in mouse brain after intravenous administration of equimolar doses of ( 2'F-ara-ddI + 2'F-ara-ddP); format: ADME, organism-based; conditions: in vivo
Mus musculus [15] = test: Bioavailability in mouse serum after oral administration of equimolar doses of ( 2'F-ara-ddI + 2'F-ara-ddP); format: ADME, organism-based; conditions: in vivo
Mus musculus [16] = test: Bioavailability in mouse brain after oral administration of equimolar doses of ( 2'F-ara-ddI + 2'F-ara-ddP); format: ADME, organism-based; conditions: in vivo
Method in brief: as §2

[17] = Evaluated for the maximum serum concentration administered at 1 hour in mice; format: ADME, organism-based; conditions: mouse
Method in brief: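 Serum drug level in female NIH-Swiss mice after a single intragastric dose in saline, 100 mg/kg for the prodrug or an equimolar dose for the parent. Blood drawn by heart puncture under ether, three mice per time point. Serum analyzed by reversed-phase HPLC with UV at 260 nm; detection limit 50–100 ng/mL. Peak concentration read from the concentration–time profile and given as mean ± SD.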

Mus musculus [18] = test: Bioavailability in mouse serum after intravenous administration of equimolar doses of ( 2'F-ara-ddI + 2'F-ara-ddP); format: ADME, organism-based; conditions: in vivo

half-life [1] [min] | Vd [2] [L/kg] | CI (Mus musculus [3]) [mL/min/kg] | CI (Mus musculus [4]) [mL/min/kg] | AUC (Mus musculus [5]) [uM L] | half-life [6] [min] | Vss (Mus musculus [7]) [L/kg] | AUC (Mus musculus [8]) [uM L] | AUC (Mus musculus [9]) [uM L] | bioavailability [10] [%] | half-life [11] [min] | AUC (Mus musculus [12]) [uM L] | half-life [13] [min] | AUC (Mus musculus [14]) [uM L] | AUC (Mus musculus [15]) [uM L] | AUC (Mus musculus [16]) [uM L] | Cmax [17] [µM] | AUC (Mus musculus [18]) [uM L] | SMILES
25.2 | 1.12 | 29.3 | 48.3 | 32.3 | 47.4 | 2.32 | 153 | 252 | 60.7 | 39 | 120 | 24 |  |  |  |  |  | OCC1CC(F)C(n2cnc3cncnc32)O1 (configuration not stated)
 |  |  | 48 |  | 257 | 14.5 | 154 |  |  |  |  |  | 48 | 134 | 47.9 | 48.1 | 132 | OCC1CC(F)C(n2cnc3c(O)ncnc32)O1 (configuration not stated)
